pIC50, pKd: −log10 of the molar value. Activity calls are given as the source filed them. No cut-off for these calls is given here.
Tests used:
[1] = test system: Human immunodeficiency virus 1; assay: Binding affinity to immobilized HIV1 YU2 gp120 upto 1 mM by surface plasmon resonance method
Procedure, shortened: (§1)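 YU2 gp120 (Drosophila S2-expressed, F105-affinity purified) amine-coupled to CM5 chip (~4000 RU); peptides in PBS injected at 15 μL/min, 5 min association, 5 min dissociation. Buffer and anti-IL5Rα 2B6R control-surface responses subtracted; kinetic constants fitted in BIAevaluation.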

[2] = Binding affinity to immobilized HIV1 YU2 gp120 by surface plasmon resonance method; parameters: species or system Human immunodeficiency virus 1; procedure, shortened: as §1
[3] = Inhibition of HIV1 YU2 gp120 binding to immobilized CD4 induced 17b monoclonal antibody by surface plasmon resonance method; parameters: species or system Human immunodeficiency virus 1
[4] = Inhibition of HIV1 YU2 gp120 binding to immobilized CD4 by surface plasmon resonance method; parameters: species or system Human immunodeficiency virus 1
[5] = Binding affinity to HIV1 YU2 gp120 by isothermal titration calorimetric method; parameters: species or system Human immunodeficiency virus 1
[6] = test system: Human immunodeficiency virus 1; assay: Antiviral activity against HIV1 BaL in CCR5 expressing P4 cells after 2 hrs; type: functional, organism-based; conditions: Human immunodeficiency virus 1, BaL, P4, 2 h
Procedure, shortened: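 P4-CCR5 cells (DMEM, 10% FBS, puromycin) seeded 1.2×10^4/well ~18 h ahead; exposed 2 h to HIV-1 BaL plus peptide, washed, cultured 46 more h; infection read by β-galactosidase reporter assay. Infectivity relative to mock-treated infected cells; IC50 from sigmoidal dose-response fit; two independent experiments combined.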

[7] = Cytotoxicity against CCR5 expressing human P4 cells after 2 hrs by MTT assay; type: cell-based; conditions: p4, 2 h
Procedure, shortened: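 P4-CCR5 cells seeded 4×10^4/well ~18 h ahead, exposed 2 h to varying peptide concentrations, washed, then viability by MTT; triplicate in two independent assays.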

[8] = Inhibition of HIV1 YU2 gp120 binding to immobilized CD4 binding site specific b6 monoclonal antibody by surface plasmon resonance method; parameters: species or system Human immunodeficiency virus 1
[9] = Inhibition of HIV1 YU2 gp120 binding to immobilized CD4 binding site specific F105 monoclonal antibody by surface plasmon resonance method; parameters: species or system Human immunodeficiency virus 1
[10] = Inhibition of HIV1 YU2 gp120 binding to immobilized CD4 binding site specific immunoglobulin G b12 monoclonal antibody by surface plasmon resonance method; parameters: species or system Human immunodeficiency virus 1

Activity [1] | pKd [2] | pIC50 [3] | pIC50 [4] | pKd [5] | pIC50 [6] | pIC50 [8] | pIC50 [9] | pIC50 [10] | SMILES | Activity [7]
inactive | – | – | – | – | – | – | – | – | CC[C@H](C)[C@H](NC(=O)[C@@H](N)CCCNC(=N)N)C(=O)N[C@@H](CC(N)=O)C(=O)N[C@@H](CC(N)=O)C(=O)N[C@H](C(=O)N1C[C@@H](n2cc(C3(N)CCCCC3)nn2)C[C@H]1C(=O)N[C@@H](Cc1c[nH]c2ccccc12)C(=O)N[C@@H](CO)C(=O)N[C@@H](CCC(=O)O)C(=O)N[C@@H](C)C(=O)N[C@@H](CCSC)C(=O)N[C@@H](CCSC)C(=O)O)[C@@H](C)CC | –
– | 7.64 | 6.76 | 6.81 | 7.48 | 5.85 | 6.97 | 6.96 | 6.79 | CC[C@H](C)[C@H](NC(=O)[C@@H](N)CCCNC(=N)N)C(=O)N[C@@H](CC(N)=O)C(=O)N[C@@H](CC(N)=O)C(=O)N[C@H](C(=O)N1C[C@@H](n2cc(-c3ccccc3)nn2)C[C@H]1C(=O)N[C@@H](Cc1c[nH]c2ccccc12)C(=O)N[C@@H](CO)C(=O)N[C@@H](CCC(=O)O)C(=O)N[C@@H](C)C(=O)N[C@@H](CCSC)C(=O)N[C@@H](CCSC)C(=O)O)[C@@H](C)CC | Non-toxic
– | 5.30 | 5.14 | 5.27 | 5.59 | 4.32 | 5.00 | 5.19 | 5.06 | CC[C@H](C)[C@H](NC(=O)[C@@H](N)CCCNC(=N)N)C(=O)N[C@@H](CC(N)=O)C(=O)N[C@@H](CC(N)=O)C(=O)N[C@H](C(=O)N1CCC[C@H]1C(=O)N[C@@H](Cc1c[nH]c2ccccc12)C(=O)N[C@@H](CO)C(=O)N[C@@H](CCC(=O)O)C(=O)N[C@@H](C)C(=O)N[C@@H](CCSC)C(=O)N[C@@H](CCSC)C(=O)O)[C@@H](C)CC [RINNIPWSEAMM] | Non-toxic

Source: ChEMBL document CHEMBL1150247, “Structural determinants for affinity enhancement of a dual antagonist peptide entry inhibitor of human immunodeficiency virus type-1” (J Med Chem, 2008)
